Active and inactive are the calls of the source. No cut-off for these calls is given here.
Experiments:
Cytochrome P450 1A2 = target: T1, Cytochrome P450 1A2 (Homo sapiens, UniProt P05177); test: Inhibition of human CYP1A2; format: ADME
T1 sequence (P05177 whole entry): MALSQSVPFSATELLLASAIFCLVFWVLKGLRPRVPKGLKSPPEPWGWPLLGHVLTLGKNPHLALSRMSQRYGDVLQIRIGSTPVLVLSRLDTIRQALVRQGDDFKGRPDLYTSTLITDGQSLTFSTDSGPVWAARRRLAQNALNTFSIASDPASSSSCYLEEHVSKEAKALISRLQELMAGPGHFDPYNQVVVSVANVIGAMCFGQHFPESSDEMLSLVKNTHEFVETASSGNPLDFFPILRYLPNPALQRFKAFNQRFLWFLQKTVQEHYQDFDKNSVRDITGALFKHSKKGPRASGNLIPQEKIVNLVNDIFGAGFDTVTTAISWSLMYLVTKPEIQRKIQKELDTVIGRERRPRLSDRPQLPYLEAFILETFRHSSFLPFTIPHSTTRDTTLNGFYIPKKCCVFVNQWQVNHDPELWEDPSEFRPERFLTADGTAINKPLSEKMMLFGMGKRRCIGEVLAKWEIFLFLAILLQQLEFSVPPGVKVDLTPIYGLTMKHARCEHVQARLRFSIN
Summary of the method: (§1)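 Inhibition of metabolism of fluorometric substrates (Cypex protocol); IC50 values are the mean of three experiments ± standard deviation.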

Rattus norvegicus [1] = test: Antianalgesic activity against complete Freund's adjuvant-induced rat inflammatory pain in rat assessed as reversal of hypersensitivity at 10 mg/kg, po bid for 5 days measured on day 5 after 1 hr; format: functional, organism-based; set-up: dose 10 mg/kg
[2] = Ratio of drug level in brain to blood in complete Freund's adjuvant induced rat inflammatory pain model at 10 mg/kg, po bid for 5 days measured after 1 hr on day 5
[3] = Lipophilicity, log D at pH 7.4; format: physicochemical; details: buffer
Rattus norvegicus [4] = test: […] activity against complete Freund's adjuvant induced inflammatory pain in po dosed rat assessed as reversal of hypersensitivity post-adjuvant challenge after 1 hr; format: functional
Summary of the method: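 Rats given adjuvant by intraplantar injection; oral dosing at 1, 3 and 10 mg/kg 23 h later. Hypersensitivity assessed by weight-bearing 1 h post-dose. ED50 derived across doses.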

[5] = Solubility in FaSSIF after 0.5 hrs; format: physicochemical
Summary of the method: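 Solubility determined in water, FaSSIF and FeSSIF, all read at the 0.5 h time point.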

[6] = target: T2, Prostaglandin E2 receptor EP3 subtype (Homo sapiens, UniProt P43115); test: Inhibition of EP3 receptor by FLIPR assay
T2 sequence (P43115 whole entry): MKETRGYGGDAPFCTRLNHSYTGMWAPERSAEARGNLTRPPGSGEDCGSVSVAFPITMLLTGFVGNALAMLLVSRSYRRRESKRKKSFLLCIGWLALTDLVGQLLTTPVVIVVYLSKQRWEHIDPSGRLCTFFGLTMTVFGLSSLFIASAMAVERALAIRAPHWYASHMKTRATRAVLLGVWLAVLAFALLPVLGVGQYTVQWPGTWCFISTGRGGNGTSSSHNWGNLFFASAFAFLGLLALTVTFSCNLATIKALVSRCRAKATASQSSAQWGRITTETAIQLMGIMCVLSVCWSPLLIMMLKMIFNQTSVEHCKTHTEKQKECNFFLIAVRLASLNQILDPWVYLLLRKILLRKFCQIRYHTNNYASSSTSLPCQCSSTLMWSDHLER

[7] = target: Prostaglandin G/H synthase 1 (Homo sapiens, UniProt P23219); test: Inhibition of COX1
[8] = target: T3, Prostaglandin G/H synthase 2 (Homo sapiens, UniProt P35354); test: Inhibition of COX2
T3 sequence (P35354 whole entry): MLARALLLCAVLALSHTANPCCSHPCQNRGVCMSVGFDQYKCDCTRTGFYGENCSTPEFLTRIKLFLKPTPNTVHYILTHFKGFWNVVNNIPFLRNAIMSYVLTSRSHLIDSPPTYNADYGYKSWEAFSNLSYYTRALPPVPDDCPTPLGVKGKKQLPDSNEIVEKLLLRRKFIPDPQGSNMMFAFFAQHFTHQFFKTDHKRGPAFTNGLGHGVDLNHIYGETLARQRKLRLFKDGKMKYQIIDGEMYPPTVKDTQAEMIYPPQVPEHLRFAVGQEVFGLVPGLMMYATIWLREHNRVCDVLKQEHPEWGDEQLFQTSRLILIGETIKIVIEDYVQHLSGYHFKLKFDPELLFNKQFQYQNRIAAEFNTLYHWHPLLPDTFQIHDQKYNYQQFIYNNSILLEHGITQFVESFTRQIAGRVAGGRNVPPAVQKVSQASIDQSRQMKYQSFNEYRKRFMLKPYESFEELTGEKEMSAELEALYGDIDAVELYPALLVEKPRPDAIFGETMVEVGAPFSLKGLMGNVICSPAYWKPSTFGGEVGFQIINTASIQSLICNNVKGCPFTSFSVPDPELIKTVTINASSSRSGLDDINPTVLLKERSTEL

Cytochrome P450 3A4 = Cytochrome P450 3A4 (Homo sapiens, UniProt P08684); test: Inhibition of human CYP3A4; format: ADME; summary of the method: as §1
[9] = Drug level in blood of complete Freund's adjuvant-induced rat inflammatory pain model at 1 mg/kg, po administered after 23 hrs of adjuvant challenge measured after 1 hr; format: ADME, organism-based; set-up: dose 1 mg/kg, route oral; details: read-out: Drug uptake
Summary of the method: (§2)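 CFA rat study: oral doses of 1, 3 or 10 mg/kg given 23 h after intraplantar adjuvant, samples 1 h post-dose. Blood values are the mean from seven animals. Brain values are the mean from three animals.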

[10] = Drug level in blood of complete Freund's adjuvant-induced rat inflammatory pain model at 10 mg/kg, po administered after 23 hrs of adjuvant challenge measured after 1 hr; format: ADME, organism-based; set-up: dose 10 mg/kg, route oral; details: read-out: Drug uptake; summary of the method: as §2
[11] = Drug level in mouse blood at 0.5 mg/kg/hr administered by infusion for 12 hrs; format: ADME, organism-based; details: intravenous, read-out: Drug uptake
Summary of the method: (§3)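 Steady-state 12 h infusion at 5 mL/kg/h to reach a target dose of 0.5 mg/kg/h; blood and brain concentrations measured. Data are the mean from three animals.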

[12] = Drug level in mouse brain at 0.5 mg/kg/hr administered by infusion for 12 hrs; format: ADME, organism-based; details: intravenous, read-out: Drug uptake; summary of the method: as §3
[13] = Drug level in rat blood at 0.5 mg/kg/hr administered by infusion for 1 hrs; format: ADME, organism-based; details: intravenous, read-out: Drug uptake
Summary of the method: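 Rat given a 1 h infusion; blood and brain concentrations measured.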

[14] = Ratio of drug level in brain to blood of rat at 0.5 mg/kg/hr administered by infusion for 1 hrs; details: brain and blood, intravenous
[15] = Volume of distribution at steady state in Sprague-Dawley rat at 1 mg/kg administered by intravenous infusion for 1 hr; format: ADME, organism-based; set-up: dose 1 mg/kg, route intravenous; details: in vivo, read-out: Vdss
[16] = Clearance in Beagle dog blood at 1 mg/kg administered by intravenous infusion for 1 hr; format: ADME, organism-based, Canis lupus familiaris; set-up: dose 1 mg/kg, route intravenous
Summary of the method: (§4)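 Intravenous administration as a 1 h infusion of a 1 mg/kg dose. Rats were male Sprague-Dawley; dogs were beagle; monkeys were cynomolgus. Blood clearance, Vss and half-life determined.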

[17] = Volume of distribution at steady state in Beagle dog at 1 mg/kg administered by intravenous infusion for 1 hr; format: ADME, organism-based, Canis lupus familiaris; set-up: dose 1 mg/kg, route intravenous; details: in vivo, read-out: Vdss
[18] = Half life in Beagle dog at 1 mg/kg administered by intravenous infusion for 1 hr; format: ADME, organism-based, Canis lupus familiaris; set-up: dose 1 mg/kg, route intravenous; details: in vivo; summary of the method: as §4
[19] = Half life in cynomolgus monkey at 1 mg/kg administered by intravenous infusion for 1 hr; format: ADME, organism-based, Macaca fascicularis; set-up: dose 1 mg/kg, route intravenous; details: in vivo; summary of the method: as §4

Chain of Cytochrome P450 3A4 (P08684 whole entry): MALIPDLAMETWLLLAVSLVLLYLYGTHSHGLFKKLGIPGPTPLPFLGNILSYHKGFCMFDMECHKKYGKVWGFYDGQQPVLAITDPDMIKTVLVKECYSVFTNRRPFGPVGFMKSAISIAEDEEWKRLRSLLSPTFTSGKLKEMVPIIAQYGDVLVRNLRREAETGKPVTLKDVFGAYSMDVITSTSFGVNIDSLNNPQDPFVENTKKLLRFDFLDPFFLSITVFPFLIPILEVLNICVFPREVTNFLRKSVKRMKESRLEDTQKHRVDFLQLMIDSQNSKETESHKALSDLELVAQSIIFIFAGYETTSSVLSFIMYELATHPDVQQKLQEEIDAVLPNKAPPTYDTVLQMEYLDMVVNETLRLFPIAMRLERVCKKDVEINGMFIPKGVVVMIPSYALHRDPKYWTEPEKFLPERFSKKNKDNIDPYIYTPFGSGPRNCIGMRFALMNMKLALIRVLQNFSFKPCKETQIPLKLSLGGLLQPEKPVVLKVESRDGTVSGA
Chain of Prostaglandin G/H synthase 1 (P23219 whole entry): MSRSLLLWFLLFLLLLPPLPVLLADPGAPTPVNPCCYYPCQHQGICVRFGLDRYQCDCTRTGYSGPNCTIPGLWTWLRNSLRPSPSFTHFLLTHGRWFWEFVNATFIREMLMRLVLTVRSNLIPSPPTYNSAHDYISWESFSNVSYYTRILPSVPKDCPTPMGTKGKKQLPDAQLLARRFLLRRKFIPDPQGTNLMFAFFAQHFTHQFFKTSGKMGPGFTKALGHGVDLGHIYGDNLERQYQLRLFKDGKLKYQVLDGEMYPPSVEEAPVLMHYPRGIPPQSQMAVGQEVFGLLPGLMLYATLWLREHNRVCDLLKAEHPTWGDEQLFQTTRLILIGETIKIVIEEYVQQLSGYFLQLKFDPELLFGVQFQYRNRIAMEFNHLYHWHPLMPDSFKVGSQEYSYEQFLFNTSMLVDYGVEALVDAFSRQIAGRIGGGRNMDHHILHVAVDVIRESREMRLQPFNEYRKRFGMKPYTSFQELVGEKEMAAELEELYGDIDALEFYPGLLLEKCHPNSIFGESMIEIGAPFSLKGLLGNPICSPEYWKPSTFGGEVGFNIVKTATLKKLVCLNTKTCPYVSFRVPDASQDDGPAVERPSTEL

IC50 (Cytochrome P450 1A2): 20 µM
Kp at 1 h [2]: 0.41
logD [3]: 2.1
solubility at 0.5 h [5]: 60 µg/mL
pKi [6]: 5.9
IC50 [7]: > 31.6 µM
IC50 [8]: > 100 µM
IC50 (Cytochrome P450 3A4): ≥ 100 µM
concentration at 1 h [9]: 144 nM
concentration at 1 h [10]: 1510 nM
concentration at 12 h [11]: 199 nM
concentration at 12 h [12]: 56 nM
concentration at 1 h [13]: 1800 nM
Kp at 1 h [14]: 0.21
Vd [15]: 2.1 L/kg
clearance [16]: 18 mL/min/kg
Vd [17]: 0.6 L/kg
half-life [18]: 66 min
half-life [19]: 36 min
Compound: O=C([O-])c1cccc(Cc2cc(Cl)ccc2OCc2ccc(Cl)cc2F)n1.[Na+]
Activity (Rattus norvegicus [1]): Active
ED50 (Rattus norvegicus [4]): 2.6 mg/kg
